Source: PubChem
Apaf1 activ = activates human Apaf-1 apoptosome | activity change, negative = activation, % at 20 µM | 0.31% of 330,000 active | AID 489031 | Apaf-1 apoptosome caspase-3 activation, DEVD-Rh110 fluorescence; stronger effect = lower value;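 active = activity change at or below -40% at 20 µM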
Target sequence (O14727 whole entry, looked up): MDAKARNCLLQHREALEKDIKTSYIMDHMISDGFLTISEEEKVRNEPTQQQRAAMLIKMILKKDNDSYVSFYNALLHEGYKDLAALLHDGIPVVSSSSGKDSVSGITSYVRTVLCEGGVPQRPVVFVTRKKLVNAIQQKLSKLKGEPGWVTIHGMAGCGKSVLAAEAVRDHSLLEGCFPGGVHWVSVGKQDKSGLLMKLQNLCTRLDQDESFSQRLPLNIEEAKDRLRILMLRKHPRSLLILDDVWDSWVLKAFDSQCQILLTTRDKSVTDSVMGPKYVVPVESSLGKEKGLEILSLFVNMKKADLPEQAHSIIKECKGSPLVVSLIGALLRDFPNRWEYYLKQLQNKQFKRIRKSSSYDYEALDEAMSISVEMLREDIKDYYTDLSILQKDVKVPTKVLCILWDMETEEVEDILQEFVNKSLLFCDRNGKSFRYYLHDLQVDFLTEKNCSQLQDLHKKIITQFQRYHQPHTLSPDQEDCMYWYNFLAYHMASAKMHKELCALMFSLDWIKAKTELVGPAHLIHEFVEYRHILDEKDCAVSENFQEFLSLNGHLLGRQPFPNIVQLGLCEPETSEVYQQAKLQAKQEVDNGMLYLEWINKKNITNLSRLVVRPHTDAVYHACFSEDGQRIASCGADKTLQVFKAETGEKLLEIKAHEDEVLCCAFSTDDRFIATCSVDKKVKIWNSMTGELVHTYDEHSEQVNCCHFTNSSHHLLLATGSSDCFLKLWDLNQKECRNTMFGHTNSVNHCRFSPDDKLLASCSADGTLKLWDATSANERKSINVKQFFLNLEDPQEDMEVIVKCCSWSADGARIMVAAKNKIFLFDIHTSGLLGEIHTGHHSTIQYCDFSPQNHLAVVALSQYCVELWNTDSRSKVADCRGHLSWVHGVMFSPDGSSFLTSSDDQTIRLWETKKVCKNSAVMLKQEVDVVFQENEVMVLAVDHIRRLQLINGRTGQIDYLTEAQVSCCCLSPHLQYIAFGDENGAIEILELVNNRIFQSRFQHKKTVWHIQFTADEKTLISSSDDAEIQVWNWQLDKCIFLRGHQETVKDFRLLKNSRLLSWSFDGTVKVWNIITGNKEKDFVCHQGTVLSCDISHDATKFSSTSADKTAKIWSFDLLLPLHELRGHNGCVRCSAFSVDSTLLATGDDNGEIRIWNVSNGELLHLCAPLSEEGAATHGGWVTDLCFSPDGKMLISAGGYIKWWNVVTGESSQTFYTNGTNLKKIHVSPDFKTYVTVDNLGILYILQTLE
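Assay system – biochemical Apaf-1 apoptosome reconstitution · Medium – 20 mM HEPES buffer, pH 7.5, containing CHAPS and BSA · Incubation – 30 min preincubation, 50 min reaction, room temperature · Measured by – Caspase-3-released Rh110 fluorescence, 540 nm emission, 480 nm excitation · Read-out – Caspase-3 cleavage activity downstream of Apaf-1 activation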
Rh110 interf act = Rh110 signal interference in Apaf-1 activator counter-screen; shares compounds with Apaf1 activ; Rh110 fluorescence interference, quenched caspase reaction, Ex480/Em540; fluorescence interference (activity change), % at 20 µM, hits read low; 980 tested, under 10 active; AID 504616;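 active = mean activity change at or below -40% when tested at 20 µM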
Apaf-1 act conf = Apaf-1 (human) activation, single-dose confirmed; shares compounds with Apaf1 activ; reconstituted apoptosome caspase-3 activity, DEVD-Rh110 fluorescence; stronger effect = lower value; activity change, negative = activation, % at 20 µM; 5% of 980 active;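 active = mean activity change at or below -40%, meaning activation of 40% or more, at 20 µM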
* = called active by the depositor. Only a sample is shown.

O=C(CCSc1nc(-c2ccco2)cc(C(F)(F)F)n1)NCCN1CCOCC1 was read as Apaf1 activ -55.7*, Rh110 interf act 3.6 and Apaf-1 act conf 5.4.
Screening CCOc1ccc(Cc2nnc(SCC(=O)Nc3ccc(C(C)=O)cc3)[nH]c2=O)cc1 returned Apaf1 activ -416.1*, Rh110 interf act 8.3 and Apaf-1 act conf 21.6.
Cc1cc(C)cc(NC(=S)Nc2cccc3cnccc23)c1 was read as Apaf1 activ 97.6.
Screening COc1ccc(Nc2ccc(C(=O)O)cc2[N+](=O)[O-])cc1 returned Apaf1 activ -64.0*, Rh110 interf act 20.6 and Apaf-1 act conf 15.5.
O=C(CSc1nc(=O)n2ccccc2n1)NCc1ccccc1Cl was read as Apaf1 activ 48.5.
CCOC(=O)N1CCC(N2Cc3cccc(C(=O)Nc4ccccc4OC)c3C2=O)CC1 was read as Apaf1 activ -44.2*, Rh110 interf act 1.8 and Apaf-1 act conf 8.8.
For c1nc(NCC2(N3CCOCC3)CCCCC2)c2ccsc2n1 the results were Apaf1 activ -312.6*, Rh110 interf act 6.9 and Apaf-1 act conf 14.7.
For C/C(=C\c1ccccc1)C1Nc2cccc3cccc(c23)N1 the results were Apaf1 activ 41.4.
For O=C(N/N=C1\C/C(=N\NC(=O)c2ccncc2)c2ccccc21)c1ccncc1 the results were Apaf1 activ 93.4.
For COc1ccc(Cl)cc1NC(=O)C(C)N1CCN(C/C=C/c2ccccc2)CC1 (stereo unspecified) the results were Apaf1 activ 42.9.
For C=CC(=C)CC(NC)c1ccccc1 (stereo unspecified) the results were Apaf1 activ -48.0*, Rh110 interf act 5.5 and Apaf-1 act conf 1.1.
CC(=O)c1ccc(Nc2nc(-c3cccnc3)cs2)cc1 was read as Apaf1 activ -208.2*, Rh110 interf act 15.9 and Apaf-1 act conf 13.5.
`O=C(Cc1cc(=O)[nH][nH]1)N/N=C/c1cccc2ccccc12` gave Apaf1 activ 53.6.
For O=C(Nc1cccc(C(F)(F)F)c1)c1ccc2nc(-c3ccco3)c(-c3ccco3)nc2c1 the results were Apaf1 activ 65.8.
CCN(c1ccccc1)S(=O)(=O)c1cccc(C(=O)NCCN2CCOCC2)c1 was read as Apaf1 activ 43.8.
O=C1NCC(c2ccccc2)C1C(=O)N/N=C\c1ccc(-c2cccc(Cl)c2Cl)o1 (stereo unspecified) was read as Apaf1 activ 40.0.
`Oc1ccc(C[C@@H]2CNCCN2CCC23CC4CC(CC(C4)C2)C3)cc1` gave Apaf1 activ 47.0.
For COc1ccccc1-c1c(C#N)c(N)nc2c1CCc1ccccc1-2 the results were Apaf1 activ 96.3.
`CC1(C)OC(C)(C)/C(=C/Nc2ccc(O)cc2)C1=O` gave Apaf1 activ 48.1.
CCN1CCN(Cc2ccc(NC(=O)c3cc(NC(=O)c4cncc(-c5ccc(C#N)cc5)c4)cc(OC)c3)cc2C(F)(F)F)CC1 was read as Apaf1 activ 53.8.
Screening O=C(NNc1ccccc1C(F)(F)F)c1cccs1 returned Apaf1 activ -107.0*, Rh110 interf act 4.1 and Apaf-1 act conf 7.8.
`CCOC(=O)C1=C(c2ccccc2)NC(N)=NC1c1ccc(OCc2ccc(C(=O)OC)cc2)cc1` (stereo unspecified) gave Apaf1 activ 60.6.
For CC1=NN(c2ccccc2)C(=O)/C1=C/c1ccc(Cl)cc1 the results were Apaf1 activ 95.9.
`Cc1ccc(C)c(NC(=S)NCCN(C2CCCCC2)C2CCCC2)c1` gave Apaf1 activ -73.1*, Rh110 interf act -1.3 and Apaf-1 act conf 12.6.
CN1CCN(C2=C(Cl)C(=O)C(c3cnc(N4CCCCC4)s3)=C(Cl)C2=O)CC1 was read as Apaf1 activ 84.3.
Screening CCc1ccc2cccc3c2c1N=CN3C returned Apaf1 activ 86.6.
Screening O=C(c1ccc([N+](=O)[O-])o1)N(Cc1nnc(-c2ccccc2Cl)o1)C1CC1 returned Apaf1 activ 51.0.
CC(=O)Nc1c(I)c(NC(C)=O)c(I)c(C(=O)O)c1I was read as Apaf1 activ 10.6.
For C=CCn1c(COc2cccc(C)c2)nnc1SC(C)C(=O)NC1CC1 (stereo unspecified) the results were Apaf1 activ 41.2.
Screening CCCc1cc(=O)oc2c3c(c4c(c12)OC(C)(C)C=C4)OC(C)C(C)C3O (stereo unspecified) returned Apaf1 activ 52.7.
For Cc1cc(OC(=O)c2ccccc2)n(CCC#N)n1 the results were Apaf1 activ 43.2.
